# Experimental data taken from ChEMBL document CHEMBL3407473, “5'-(N-aminoacyl)-sulfonamido-5'-deoxyadenosine: attempts for a stable alternative for aminoacyl-sulfamoyl adenosines as aaRS inhibitors” (2015).
# The source made the active and inactive calls. The rule behind the calls is not given here.
# Legend:
# Escherichia coli [1] = experiment: Antimicrobial activity against wild-type Escherichia coli after 18 hrs by broth dilution method; type: functional
# Procedure, shortened: (§1)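 Strains grown overnight in LB, then subcultured the next day in fresh LB. Compounds serially diluted in LB in 96-well plates with cell suspension. Growth read as optical density. Highest concentration tested […], as printed. Broth dilution run in triplicate. MIC50 taken from the OD readings.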
# Staphylococcus aureus = experiment: Antimicrobial activity against Staphylococcus aureus ATCC 6538 after 18 hrs by broth dilution method; type: functional; conditions: ATCC 6538, 18 h; procedure, shortened: as §1
# Micrococcus luteus = experiment: Antimicrobial activity against Sarcina lutea ATCC 9341 after 18 hrs by broth dilution method; type: functional; conditions: ATCC 9341, 18 h; procedure, shortened: as §1
# Candida albicans = experiment: Antimicrobial activity against Candida albicans CO11 after 18 hrs by broth dilution method; type: functional; conditions: CO11, 18 h; procedure, shortened: as §1
# Escherichia coli [2] = experiment: Inhibition of aminoacyl tRNA synthetase in wild-type Escherichia coli S30 cell extract asessed as inhibition of [14C]-radiolabeled aminoacid incorporation at 50 uM after 5 mins by liquid scintillation counting analysis
# Procedure, shortened: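 Inhibitor incubated with 3 L E. coli wt S30 extract, as printed. Aminoacylation mix: Tris.HCl 30 mM pH 8.0, DTT 1 mM, bulk E. coli tRNA 5 g/l, ATP 3 mM, KCl 30 mM, MgCl2 8 mM, 14C-labelled amino acid 40 M (200 mCi/mmol), units as printed. Samples spotted on papers, washed with cold 10% TCA then acetone, dried. Radioactivity read by scintillation counting.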
structure (smiles),measurement,setting,value
Nc1ncnc2c1ncn2[C@@H]1O[C@H](CS(=O)(=O)NC(=O)[C@@H](N)CO)[C@@H](O)[C@H]1O,MIC50,Escherichia coli [1],> 100 µM
same,MIC50,Staphylococcus aureus,> 100 µM
same,MIC50,Micrococcus luteus,> 100 µM
same,MIC50,Candida albicans,> 100 µM
NCC(=O)NS(=O)(=O)C[C@H]1O[C@@H](n2cnc3c(N)ncnc32)[C@H](O)[C@@H]1O,MIC50,Escherichia coli [1],> 100 µM
same,MIC50,Staphylococcus aureus,> 100 µM
same,MIC50,Micrococcus luteus,> 100 µM
same,MIC50,Candida albicans,> 100 µM
Nc1ncnc2c1ncn2[C@@H]1O[C@H](CS(=O)(=O)NC(=O)[C@@H](N)Cc2ccc(O)cc2)[C@@H](O)[C@H]1O,MIC50,Escherichia coli [1],> 100 µM
same,MIC50,Staphylococcus aureus,> 100 µM
same,MIC50,Micrococcus luteus,> 100 µM
same,MIC50,Candida albicans,> 100 µM
Nc1ncnc2c1ncn2[C@@H]1O[C@H](CS(=O)(=O)NC(=O)[C@@H](N)CC(=O)O)[C@@H](O)[C@H]1O,MIC50,Escherichia coli [1],50 µM
same,MIC50,Staphylococcus aureus,> 100 µM
same,MIC50,Micrococcus luteus,> 100 µM
same,MIC50,Candida albicans,> 100 µM
same,inhibition,Escherichia coli [2],Active
CC[C@H](C)[C@H](N)C(=O)NS(=O)(=O)C[C@H]1O[C@@H](n2cnc3c(N)ncnc32)[C@H](O)[C@@H]1O,MIC50,Escherichia coli [1],> 100 µM
same,MIC50,Staphylococcus aureus,> 100 µM
same,MIC50,Micrococcus luteus,> 100 µM
same,MIC50,Candida albicans,> 100 µM
CC(C)C[C@H](N)C(=O)NS(=O)(=O)C[C@H]1O[C@@H](n2cnc3c(N)ncnc32)[C@H](O)[C@@H]1O,MIC50,Escherichia coli [1],> 100 µM
same,MIC50,Staphylococcus aureus,> 100 µM
same,MIC50,Micrococcus luteus,> 100 µM
same,MIC50,Candida albicans,> 100 µM
